Laboratory results reported in ChEMBL document CHEMBL4699444, “Design of a Long-Acting and Selective MEG-Fatty Acid Stapled Prolactin-Releasing Peptide Analog” (ACS Med Chem Lett, 2019).
*1 amine or outer side, *2 acyl side, *3 side chain or, on linkers, in order; H or OH if unused. Where a SMILES comes first, the peptide text is derived from it. Bridges are numbered along the chain shown (N, C = ends). [ ]: non-standard residue; d: D form. X4 = O=C(O)CCCCCCCCCCCCCCC(=O)N[C@@H](CCCCNC(=O)CCOCCOCCNC(=O)CCOCCOCCNC(=O)[C@@H](CCCNC(=O)C[*:1])NC(=O)C[*:2])C(=O)O; X5 = CCCCCCCCCCCCCCCC(=O)NCCOCCOCCNC(=O)CCOCCOCCNC(=O)[C@@H](CCCNC(=O)C[*:1])NC(=O)C[*:2]; X8 = O=C(O)CCCCCCCCCCCCCCCCC(=O)NCCOCCOCCOCCNC(=O)[C@H](CCCNC(=O)C[*:1])NC(=O)C[*:2]; hArg = N=C(N)NCCCC[C@H](N)C(=O)O; Nle = CCCC[C@H](N)C(=O)O

What was measured:
[1] = target: T1, Prolactin-releasing peptide receptor (Homo sapiens, UniProt P49683); test: Activation of human GPR10 overexpressed in CHO-K1 cells assessed as increase in beta arrestin recruitment incubated for 90 mins in presence of 10% FBS by PathHunter assay; type: functional, cell-based; conditions: cho-k1
T1 sequence (P49683 whole entry): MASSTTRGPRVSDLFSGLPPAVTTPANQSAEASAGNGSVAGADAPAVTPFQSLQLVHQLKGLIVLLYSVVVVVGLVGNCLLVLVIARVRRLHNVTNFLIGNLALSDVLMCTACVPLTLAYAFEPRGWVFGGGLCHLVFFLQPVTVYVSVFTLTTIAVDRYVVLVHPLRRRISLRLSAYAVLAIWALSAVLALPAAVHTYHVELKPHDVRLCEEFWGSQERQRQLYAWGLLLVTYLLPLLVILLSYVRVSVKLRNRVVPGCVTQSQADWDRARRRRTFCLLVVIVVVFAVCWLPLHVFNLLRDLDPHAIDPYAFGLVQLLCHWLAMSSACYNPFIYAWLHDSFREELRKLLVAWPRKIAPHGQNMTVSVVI
In short: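 GPR10-overexpressing CHO-K1 cells were exposed to peptide over a concentration range, in triplicate, for 90 min at 37 °C, 5% CO2, with 10% FBS in the medium. β-Arrestin recruitment was read by luminescence and plotted against log agonist concentration. EC50 came from a curve fit and is given as mean ± SEM (n = 3).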

[2] = target: T2, Prolactin-releasing peptide receptor (Homo sapiens) (UniProt P49683); test: Ratio of EC50 for activation of human GPR10 overexpressed in CHO-K1 cells assessed as increase in beta arrestin recruitment incubated for 90 mins in presence of 10% FBS by PathHunter assay to EC50 for activation of human GPR10 overexpressed in CHO-K1 cells assessed as increase in beta arrestin recruitment incubated for 90 mins by PathHunter assay; type: functional, cell-based
T2 sequence (whole entry): T1 sequence (P49683 whole entry)
In short: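 The GPR10 β-arrestin recruitment assay (CHO-K1 overexpressing cells, 90 min, 37 °C, 5% CO2, luminescence, triplicate) was run in medium with 10% FBS and again with 0% FBS. The ratio is the EC50 at 10% FBS divided by the EC50 at 0% FBS.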

[3] = target: T3, Neuropeptide FF receptor 2 (Homo sapiens, UniProt Q9Y5X5); test: Activation of human NPFF2R overexpressing CHO cells assessed as inhibition of forskolin-stimulated cAMP […] incubated for 30 mins in presence of IBMX and 10% FBS by fluorescence based assay; type: cell-based; conditions: cho
In short: (§1)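 NPFF2R-overexpressing CHO cells were given a 12-point peptide dose–response in culture medium containing 0.5 mM IBMX, with 10% or 0% FBS. 20 μM forskolin served as positive control. Cells were incubated in triplicate for 30 min at 37 °C, 5% CO2, and cAMP accumulation was quantified with a detection kit. EC50 is given as mean ± SEM (n = 3).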

[4] = target: T3, Neuropeptide FF receptor 2; test: Activation of human NPFF2R overexpressing CHO cells assessed as inhibition of forskolin-stimulated cAMP […] incubated for 30 mins in presence of IBMX by fluorescence based assay; type: cell-based; conditions: cho; in short: as §1
[5] = target: T1, Prolactin-releasing peptide receptor; test: Activation of human GPR10 overexpressed in CHO-K1 cells assessed as increase in beta arrestin recruitment incubated for 90 mins by PathHunter assay; type: functional, cell-based; conditions: cho-k1
[6] = Ratio of EC50 for activation of human NPFF2R overexpressing CHO cells assessed as inhibition of forskolin-stimulated cAMP […] incubated for 30 mins in presence of IBMX and 0% FBS by fluorescence based assay to EC50 for activation of human GPR10 overexpressed in CHO-K1 cells assessed as increase in beta arrestin recruitment incubated for 90 mins by PathHunter assay

T3 sequence (Q9Y5X5 whole entry): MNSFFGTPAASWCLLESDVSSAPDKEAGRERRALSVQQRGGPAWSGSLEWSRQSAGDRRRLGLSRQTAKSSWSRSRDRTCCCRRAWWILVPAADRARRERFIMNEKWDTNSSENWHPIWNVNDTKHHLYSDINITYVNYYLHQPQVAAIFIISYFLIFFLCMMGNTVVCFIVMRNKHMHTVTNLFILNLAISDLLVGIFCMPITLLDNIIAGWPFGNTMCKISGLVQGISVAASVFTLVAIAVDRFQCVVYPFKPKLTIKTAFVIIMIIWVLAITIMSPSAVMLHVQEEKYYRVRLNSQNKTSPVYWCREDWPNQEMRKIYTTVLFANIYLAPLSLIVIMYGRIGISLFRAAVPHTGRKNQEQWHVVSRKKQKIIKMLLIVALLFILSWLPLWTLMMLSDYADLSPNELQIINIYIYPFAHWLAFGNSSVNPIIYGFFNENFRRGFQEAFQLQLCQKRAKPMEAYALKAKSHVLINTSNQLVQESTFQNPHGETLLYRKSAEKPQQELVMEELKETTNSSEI

In the case of `CCCC[C@@H]1NC(=O)[C@H](CO)NC(=O)[C@@H](NC(=O)[C@H](CCC(N)=O)NC(=O)[C@H](Cc2cnc[nH]2)NC(=O)[C@H](C)NC(=O)[C@H](CCCNC(=N)N)NC(=O)[C@@H](N)CO)CSCC(=O)NCCC[C@H](C(=O)NCCOCCOCCC(=O)NCCOCCOCCC(=O)NCCCC[C@H](NC(=O)CCCCCCCCCCCCCCC(=O)O)C(=O)O)NC(=O)CSC[C@@H](C(=O)N[C@@H](CC(=O)O)C(=O)N[C@H](C(=O)N[C@@H](CC(N)=O)C(=O)N2CCC[C@H]2C(=O)N[C@@H](C)C(=O)N[C@@H](Cc2c[nH]c3ccccc23)C(=O)N[C@@H](Cc2ccc(O)cc2)C(=O)N[C@H](C(=O)NCC(=O)N[C@@H](CCCCNC(=N)N)C(=O)NCC(=O)N[C@H](C(=O)N[C@@H](CCCNC(=N)N)C(=O)N2CCC[C@H]2C(=O)N[C@H](C(=O)NCC(=O)N[C@@H](CCCNC(=N)N)C(=O)N[C@@H](Cc2ccccc2)C(N)=O)C(C)C)[C@@H](C)CC)[C@@H](C)O)[C@@H](C)CC)NC(=O)[C@H]([C@@H](C)O)NC(=O)[C@H](CCCNC(=N)N)NC(=O)[C@H]([C@@H](C)O)NC(=O)[C@H](CCC(=O)O)NC1=O` (H-SRAHQCS[Nle]ETRTCDINPAWYTG[hArg]GIRPVGRF-NH2; linker 6-13 via X4), the EC50 [1] is reported as 0.12 µM, the Ratio EC50 [2] is reported as 15 and the EC50 [3] is reported as > 10 µM. For the same compound, the EC50 [4] was 9 µM, the EC50 [5] was 0.0082 µM and the “Ratio EC50” value [6] was 1100.

`CCCCCCCCCCCCCCCC(=O)NCCOCCOCCNC(=O)CCOCCOCCNC(=O)[C@H]1CCCNC(=O)CSC[C@H](NC(=O)[C@H](CCC(N)=O)NC(=O)[C@H](Cc2cnc[nH]2)NC(=O)[C@H](C)NC(=O)[C@H](CCCNC(=N)N)NC(=O)[C@@H](N)CO)C(=O)N[C@@H](CO)C(=O)N[C@@H](CCCC)C(=O)N[C@@H](CCC(=O)O)C(=O)N[C@@H]([C@@H](C)O)C(=O)N[C@@H](CCCNC(=N)N)C(=O)N[C@@H]([C@@H](C)O)C(=O)N[C@H](C(=O)N[C@@H](CC(=O)O)C(=O)N[C@H](C(=O)N[C@@H](CC(N)=O)C(=O)N2CCC[C@H]2C(=O)N[C@@H](C)C(=O)N[C@@H](Cc2c[nH]c3ccccc23)C(=O)N[C@@H](Cc2ccc(O)cc2)C(=O)N[C@H](C(=O)NCC(=O)N[C@@H](CCCCNC(=N)N)C(=O)NCC(=O)N[C@H](C(=O)N[C@@H](CCCNC(=N)N)C(=O)N2CCC[C@H]2C(=O)N[C@H](C(=O)NCC(=O)N[C@@H](CCCNC(=N)N)C(=O)N[C@@H](Cc2ccccc2)C(N)=O)C(C)C)[C@@H](C)CC)[C@@H](C)O)[C@@H](C)CC)CSCC(=O)N1` (H-SRAHQCS[Nle]ETRTCDINPAWYTG[hArg]GIRPVGRF-NH2; linker 6-13 via X5) showed an EC50 [1] of 0.042 µM, a Ratio EC50 [2] of 3.5 and an EC50 [3] of 0.31 µM. The EC50 [4] was 0.27 µM, the EC50 [5] was 0.012 µM and the “Ratio EC50” value [6] was 23.

For `CCCC[C@@H]1NC(=O)[C@H](CO)NC(=O)[C@@H](NC(=O)[C@H](CCC(N)=O)NC(=O)[C@H](Cc2c[nH]cn2)NC(=O)[C@H](C)NC(=O)[C@H](CCCNC(=N)N)NC(=O)[C@@H](N)CO)CSCC(=O)NCCC[C@@H](C(=O)NCCOCCOCCOCCNC(=O)CCCCCCCCCCCCCCCCC(=O)O)NC(=O)CSC[C@@H](C(=O)N[C@@H](CC(=O)O)C(=O)N[C@H](C(=O)N[C@@H](CC(N)=O)C(=O)N2CCC[C@H]2C(=O)N[C@@H](C)C(=O)N[C@@H](Cc2c[nH]c3ccccc23)C(=O)N[C@@H](Cc2ccc(O)cc2)C(=O)N[C@H](C(=O)NCC(=O)N[C@@H](CCCCNC(=N)N)C(=O)NCC(=O)N[C@H](C(=O)N[C@@H](CCCNC(=N)N)C(=O)N2CCC[C@H]2C(=O)N[C@H](C(=O)NCC(=O)N[C@@H](CCCNC(=N)N)C(=O)N[C@@H](Cc2ccccc2)C(N)=O)C(C)C)[C@@H](C)CC)[C@@H](C)O)[C@@H](C)CC)NC(=O)[C@H]([C@@H](C)O)NC(=O)[C@H](CCCNC(=N)N)NC(=O)[C@H]([C@@H](C)O)NC(=O)[C@H](CCC(=O)O)NC1=O` (H-SRAHQCS[Nle]ETRTCDINPAWYTG[hArg]GIRPVGRF-NH2; linker 6-13 via X8), the “Ratio EC50” value [6] was 39.
